Source: PubChem
STAT3 activator = IL-6 driven STAT3 reporter potentiators, primary screen, U3A cells, luciferase, luminescence, MLSCN library; IL-6 STAT3-luciferase reporter; 100% = signal with IL-6 EC80 alone; activation (% of control), % at 5.6 µM; 190,000 tested, 0.91% active; AID 871, 2007;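 active means activation above the screen-wide mean of compound activation plus 3 SD, cut at about 130% in these data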
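Material: human U3A cells carrying STAT3-luciferase construct. Measured by: reporter luminescence signal. Timing: compound 1 h, then IL-6 6 h at 37 °C.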
APP 5'UTR act = activators of APP 5'UTR luciferase reporter, primary screen, SH-SY5Y cells; SH-SY5Y APP 5'UTR luciferase reporter, luminescence; zero percent = DMSO vehicle wells; activation, % at 2 µM; 190,000 tested, 1% active; AID 1276, 2008;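 active means activation above a set limit, based on mean plus 3 SD of controls, cut at about 140% in these data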
STAT1 activator = STAT1 signaling activators, primary screen, cell-based, HTS, luciferase reporter | NIH 3T3 STAT1-luciferase reporter, IFN-gamma, luminescence; 100% = IFN-gamma alone, no compound | 200,000 tested, 2.6% active | activation (% of control), % at 5.5 µM | AID 932, 2007;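 active means activation above the screen-wide mean activation plus 3 SD, cut at about 130% in these data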
STAT1 blocker = STAT1 signaling inhibitors, primary screen, cell-based, HTS, luciferase reporter; 200,000 tested, 0.35% active; AID 920, 2007; NIH 3T3 STAT1-luciferase reporter, IFN-gamma, luminescence; inhibition, % at 5.5 µM;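 active means inhibition above a set limit, the mean inhibition across all tested compounds plus 3 SD, cut at about 34% in these data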
STAT3 blocker = IL-6 driven STAT3 reporter inhibitors, primary screen, U3A cells, luciferase, luminescence, MLSCN library. AID 862, 2007. inhibition, % at 5.5 µM. IL-6 STAT3-luciferase reporter; host cell line lacks STAT1. 190,000 tested, 0.89% active;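 active means inhibition above the mean inhibition across all screened compounds plus 3 SD, cut at about 44% in these data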
NF-kB expr up = activators of NF-kB expression in neurons, primary screen, cell-based, HTS; human neuronal cells, NF-kB reporter expression; hits give high values; fold change at 12.5 µM; 190,000 tested, 1.6% active; in the data active means fold change above about 3.3
Of the large screens only hits and unclear results are named; the others gave an inactive call. Hits are enriched below; roughly 5.1% of the tested compounds scored in any of these assays.

CC(=O)N1C(C(=O)O)CSC1c1ccc(C)cc1 (configuration not stated)	NF-kB expr up 4.2 (no result: STAT3 activator, STAT1 activator, STAT1 blocker, STAT3 blocker)
O=C(CC12CC3CC(CC(C3)C1)C2)NC(=S)N1CCCCC1	none
O=C(Nc1ccc([N+](=O)[O-])cc1)Nc1ccc2c(c1)OCCO2	STAT1 activator 134, NF-kB expr up 4.5
Cc1cccc2cc(CNCc3ccccc3)c(Cl)nc12	none
O=C(Nc1ccccn1)Nc1cccs1	STAT1 activator 132
O=C(Nc1nc(-c2cccs2)cs1)C1=COCCO1	STAT1 activator 149, NF-kB expr up 3.6
Cc1cc2ncc(C(=O)N=CN(C)C)cn2n1	none
Cc1ccc(-c2noc(-c3ccccc3Br)n2)cc1	APP 5'UTR act 195, STAT1 activator 133, NF-kB expr up 5.9
C=CCn1c(SCC(=O)Nc2ccc(N(C)C)cc2)nnc1-c1cccc(C)c1	none
O=c1c2cc(-c3ccccc3)sc2nc2n1CCC2	APP 5'UTR act 187.2, STAT1 activator 139.3, NF-kB expr up 4.24
CCc1ccc(NC(=O)c2cc(CC(C)C)on2)cc1	none
Cc1ccc(NC(=O)c2ccc3snnc3c2)cc1	STAT1 activator 147
CCOC(=O)c1c(NC(=S)NC(C)=O)sc(C)c1C	none
O=S(=O)(N/N=C/c1ccc(N2CCOCC2)cc1)c1ccc(Br)cc1	none
CCc1cc(C(=O)NNC(=S)Nc2cc(C)ccc2C)cs1	none
Cc1cc(CNC(=O)C(C)n2nc(C)c([N+](=O)[O-])c2C)c2ccccc2n1 (configuration not stated)	none
O=[N+]([O-])c1cccc(/C=N/Nc2cc(Cl)nc(-c3ccccc3)n2)c1	none
Cc1cc(/C=N/n2cnnc2)c(C)n1-c1ccc(OCc2ccc(Cl)cc2Cl)cc1	STAT1 blocker 40, STAT3 blocker 61
CCS(=O)(=O)Nc1cc(-c2nc3cccnc3s2)ccc1C	STAT3 activator 162, STAT1 activator 135
CC1=C(C(=O)N2CCOCC2)C(c2c(F)cccc2F)NC(=O)N1 (configuration not stated)	none
Cc1ccc(N=Cc2c(O)[nH]c3ccccc23)c([N+](=O)[O-])c1	APP 5'UTR act 160, STAT1 activator 131
O=c1c2[nH]c3ccccc3c2ncn1CCC1=CCCCC1	none
COc1nc(C)ccc1-c1noc(-c2ccco2)n1	APP 5'UTR act 182, STAT1 activator 140, NF-kB expr up 4.6
Cc1ccc(/C=N/NC(=O)c2ccc(Br)o2)s1	none
O=C(O)CCC(=O)NNC(=O)c1cccs1	none
CC(=O)Nc1ccc(C(=O)Nc2ccc3c(c2)OCO3)cc1	none
Cc1cc(C)n(-c2ccc(C(=O)Nc3cccnc3Cl)cc2)n1	none
Cn1cccc1/C=C1\Cc2ccccc2C1=O	APP 5'UTR act 183.5, STAT1 activator 140.3, NF-kB expr up 7.17
Nc1ccc(O)c(-c2nc3ccccc3s2)c1	none
CCOC(=O)c1nn(-c2ccc(F)cc2)cc1O	none
CCc1ccc2oc(-c3cccc(N)c3)nc2c1	NF-kB expr up 3.9
CCc1nnc(NC(=O)c2cccc(OC)c2)s1	STAT1 activator 137.2
Cc1cc(/C=N/NC(=O)c2ccncc2)c(C)n1-c1ccccc1	none
O=C(NC(=S)Nc1ccc(Cc2ccncc2)cc1)c1ccc(F)cc1	none
Clc1ccsc1-c1csc(-c2cccnc2)n1	STAT1 activator 128.9
Cc1ccc(N=Cc2nc(-c3ccco3)oc2O)cc1	STAT1 activator 140.7, NF-kB expr up 3.53
CCCc1cc(C(=O)Nc2ccc(C)cc2)no1	STAT1 activator 135
COc1ccc2c(c1)C=C(C(=O)OCc1cccnc1)CO2	none
COc1ccc(C(=O)C(OC(=O)c2ccccc2)c2ccccc2)cc1 (configuration not stated)	STAT1 activator 133
Cc1ccc(-c2cccc(CN3CCN(C4CCN(C(C)C)CC4)C(CCO)C3)c2)o1 (configuration not stated)	none
CC(C)CN(C)Cc1c(C(=O)N2CCc3ccccc3C2)nc2ccc(Cl)cn12	NF-kB expr up 5.06
C=CC[n+]1ccc(/C=C2\C=Cc3cc(C)ccc3N2CC)c2ccccc21	STAT1 blocker 36, STAT3 blocker 86
Cc1oc2cc3c(C(=O)N4CCCCC4)c(C)oc3cc2c1C(=O)N1CCCCC1	STAT1 activator 139.1
Cc1cccc(Cc2nnc(CCC(=O)N(CC3CC3)CC3CCCO3)o2)c1 (configuration not stated)	STAT1 activator 136
Cn1c(=O)c(C(=O)NCC2CCCO2)c(O)c2ccccc21 (configuration not stated)	STAT1 activator 129
COc1cccc(Nc2n[nH]c(=S)s2)c1	none
O=C(/C=C/Nc1ccc(F)c(Cl)c1)c1ccco1	STAT1 activator 150
O=C(COC(=O)CC1CCCC1)Nc1cc2c(cc1Cl)C(=O)c1ccccc1C2=O	STAT1 activator 129.0
O=C1CC(c2cccs2)Sc2nc3ccccc3n21 (configuration not stated)	STAT1 activator 129
Cc1cc(/C=C(/C#N)C(=O)Nc2ccccc2)c(C)n1-c1cccnc1	STAT1 activator 150
O=C(c1ccccc1)c1cc2ccccc2o1	STAT1 activator 131.3
CC1(C)CC(c2nc(-c3ccc([N+](=O)[O-])cc3)cs2)CCO1 (configuration not stated)	none
CCn1c(SCC(=O)Nc2ccc(-c3nc4ccc(C)cc4s3)cc2)nnc1-c1ccccc1	STAT1 activator 132.2
CCCC(=O)N1CCN(c2ccc(NC(=O)c3ccc(Br)o3)cc2)CC1	none
Cc1ccc(C)c2sc(N)nc12	none
O=C(CCSc1ccc(Cl)cc1)NC1CCCCC1	none
Cc1ccc(Oc2ccc(OCC(=O)NC(CC(C)C)C(=O)O)cc2)cc1 (configuration not stated)	none
Cc1cccc(/C(N)=N/OC(=O)COc2ccccc2Cl)c1	STAT1 activator 135
O=C(CSc1nnc(-c2ccc(Br)cc2)n1CCc1ccccc1)NC1CCS(=O)(=O)C1 (configuration not stated)	none (no result: APP 5'UTR act)
Oc1c(Br)cc(C=Nc2ccc3nc(-c4ccccc4)[nH]c3c2)c(O)c1Br	STAT1 activator 133
CN(C)CCSc1nnc(-c2ccccc2)o1	none
O=C(Nc1ccon1)c1sc2cc(F)ccc2c1Cl	STAT1 activator 130.8
CSCCC(NC(=O)COc1ccccc1)C(=O)O (configuration not stated)	none
CCCOc1ccc(C(=O)Nc2ccc(C)cc2[N+](=O)[O-])cc1	none
CCCOc1nc(C)cc(COC)c1C(N)=O	none
CCOC(=O)N1CCN(C(=O)c2ccc3c(=O)n(-c4ccc(OC)cc4)c(=S)[nH]c3c2)CC1	none
CC(=O)OC(/C(O)=C(\C#N)c1nc2ccccc2[nH]1)c1ccccc1 (configuration not stated)	NF-kB expr up 3.6
